# PvdQ acylase: P. aeruginosa PvdQ acylase inhibitors, primary screen, biochemical, fluorescence, plate reader and imaging, single point; PvdQ acylase [Pseudomonas aeruginosa LESB58]; purified PvdQ acylase; inhibition, % at 10 µM; 340,000 compounds, 0.063% hits; AID 488965, 2010; in the data active means inhibition above about 30%, passing the limit was not always enough;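 further: 0% = vehicle neutral wells and 100% = reference inhibitor wells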
# PLC-beta3 inh: human PLC-beta3 inhibitors, primary screen, biochemical, fluorescence; inhibition, % at 12.2 µM; 370,000 compounds, 0.18% hits; 1-phosphatidylinositol 4,5-bisphosphate phosphodiesterase beta-3 (Homo sapiens), Q01970; Purified PLC-beta3, fluorogenic substrate; AID 720704, 2013;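 further: 0% = median of compound wells on plate and 100% = full blocker control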
# PLC-gamma1 inh: PLC-gamma1 enzyme inhibitors, primary screen, biochemical, fluorescence, purified enzyme; AID 720700, 2013; inhibition, % at 12.2 µM; fluorogenic substrate; 370,000 compounds, 0.84% hits; in the data active means inhibition above about 9.5%
# IMP-1 inh: IMP-1 metallo-beta-lactamase inhibitors, primary screen, biochemical, epi-absorbance readout, Pseudomonas aeruginosa enzyme. metallo-beta-lactamase IMP-1 (Pseudomonas aeruginosa). purified IMP-1, nitrocefin hydrolysis, epi-absorbance fluorescence. inhibition, % at 5.6 µM. 290,000 compounds, 0.45% hits. AID 1556, 2009;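 active means inhibition above the mean plus 3 SD of all compounds in the same screening run, cut at about 4.5% in these data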;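 further: 0% = IMP-1 with DMSO and 100% = DMSO wells lacking enzyme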
#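 Assay system: purified IMP-1; Quantity: IMP-1 0.2 nM before substrate addition; Medium: HEPES buffer pH 7.1 with ZnSO4 and Brij 35; Incubation: 15 min enzyme–compound preincubation, then 25 min nitrocefin reaction, 25 °C; Signal: fluorescence quenching readout, ex 480/em 530 nm; Controls: DMSO with and without IMP-1; Repeats: singlicate testing.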
# VIM-2 inh: VIM-2 metallo-beta-lactamase inhibitors, primary screen, biochemical, epi-absorbance readout, Pseudomonas aeruginosa enzyme; purified VIM-2, nitrocefin hydrolysis, epi-absorbance fluorescence; inhibition, % at 5.6 µM; 290,000 compounds, 0.89% hits; AID 1527, 2009;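 active means inhibition above the mean of all tested compounds plus 3 SD, cutoff set per screening run, cut at about 7.5% in these data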;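 further: red hydrolysis product quenches plate fluorescence so inhibitors raise well fluorescence; 0% = enzyme with DMSO and 100% = DMSO without enzyme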
# PLCgamma1 ctr: PLC-gamma1 enzyme inhibitors, counter-screen for PLC-beta3 inhibitor project, biochemical, fluorescence | shares compounds with PLC-gamma1 inh | purified PLC-gamma1, fluorogenic substrate | inhibition, % at 12.3 µM | 3,300 compounds, 3.1% hits; in the data active means inhibition above about 9.5%
# PLCb3 confirm: PLC-beta3 inhibitor confirmation, biochemical, fluorescence, purified enzyme; shares compounds with PLC-gamma1 inh; fluorogenic substrate fluorescence; inhibition, % at 12.3 µM; 3,300 compounds, 1% hits; AID 743261, 2014
# The depositor's hits bear a star; i = inactive; . = not tested or not shown. In the library only some 2% were active in any assay of this set; here they are far more common. Unless noted, no stated cut-off is given here; in the data, active means inhibition above about 11%; inactive means the rest.
SMILES,PvdQ acylase,PLC-beta3 inh,PLC-gamma1 inh,IMP-1 inh,VIM-2 inh,PLCgamma1 ctr,PLCb3 confirm
Cc1cc(C)cc(-c2c(C(=O)c3ccc(Br)cc3)[nH]c(N)c2C(=O)NCc2ccc(Cl)cc2)c1,.,-14.3,-8.8,.,.,.,.
COc1cccc(-c2ccc(CN3C(C(C)C)C(=O)N(Cc4cn(CCC5OCCO5)nn4)CCS3(=O)=O)cc2)c1OC (stereo unspecified),.,9.1,12.3*,.,.,-2.5,1.6
CNC(=O)C1(C)Cc2c(-c3ccc(NC(C)=O)cc3)ccnc2O1 (stereo unspecified),.,0.1,-0.7,.,.,.,.
O=C(CC1CCCC1)N[C@H](C(=O)N1CCC[C@H]1C(=O)NC1CCCC1)c1ccccc1,.,0.9,2.4,.,.,.,.
CNC[C@H](CC1CCCCC1)NC[C@H](CO)NCC1(c2ccccc2)CC1,-9.2,9.4,3.2,-0.8,-2.1,.,.
CCOC(=O)c1c(NC(=O)C2CCCN(S(=O)(=O)c3ccccc3)C2)sc2c1CCCC2 (stereo unspecified),-0.5,2.0,-0.5,-1.1,-1.1,.,.
C=CC[C@@H](CC(=O)N[C@H](CO)Cc1ccccc1)C(=O)N[C@@H](COC(=O)[C@@H](CC=C)CC(=O)OC(C)(C)C)Cc1c[nH]c2ccccc12,-13.6,2.6,11.9*,.,.,-4.6,2.5
COc1ccc(-n2c(SCC(=O)Nc3ccccc3-c3ccccc3)nnc2-c2ccccn2)cc1,.,6.5,10.2*,.,.,0.8,-4.2
COc1ccc(C2C(C(=O)Nc3ccc(F)cc3F)CCC(=O)N2c2ccc(OC)cc2)cc1 (stereo unspecified),.,4.1,-2.1,.,.,.,.
O=[N+]([O-])c1ncn(Cc2ccccc2Cl)n1,-10.2,12.6*,6.8,-2.2,-2.6,6.4,1.9
COC(=O)C[C@@H]1CC[C@@H]2[C@@H](COc3ccc(NC(=O)Nc4ccc(F)cc4)cc3C(=O)N2C)O1,.,0.9,0.8,.,.,.,.
CCOc1ccccc1N(CC(=O)N1CCCCCC1)S(C)(=O)=O,-6.8,-3.4,1.8,-2.4,-0.7,.,.
O=C(CN(CCc1ccccc1)S(=O)(=O)c1ccc(F)cc1)N1CCOCC1,.,-3.6,0.6,.,.,.,.
Cc1ccc(NC(=O)c2ccc(F)cc2)cc1S(=O)(=O)N1CCCCCC1,-12.7,8.1,8.2,-0.8,0.3,.,.
C=CCNC(=O)CN1CCC(c2nc3cc(C)c(C)cc3[nH]2)CC1,1.7,-5.3,12.3*,-3.5,-4.0,-9.9,-3.3
O=C(c1ccccc1NS(=O)(=O)c1ccc(Br)s1)N1CCCC1,3.8,10.8*,8.9,-2.3,-3.3,-4.7,-2.1
COc1ccccc1CNc1ncccn1,-2.0,1.1,9.7*,1.2,-0.4,-1.7,1.9
COC(=O)[C@]12C[C@H](CC(=O)NCC3CCCCC3)C(=O)N(Cc3ccc(Cl)cc3Cl)C1=C[C@H](C(C)(C)C)O[C@@H]2C,.,1.8,0.0,.,.,.,.
CCCCCCCC(=O)Nc1ccc(S(=O)(=O)Nc2nccs2)cc1,-20.4,0.2,26.5*,-3.4,-2.7,-5.4,-5.1
O=C(CSCC(=O)N1CCOCC1)Nc1ccccc1,-13.1,5.4,11.1*,-2.5,-2.8,-8.4,-2.4
COc1cccc(C2NC(=O)NC(C)=C2C(=O)Nc2ccccc2C)c1 (stereo unspecified),.,.,.,-2.3,-2.9,.,.
COc1ccc(OCCCC(=O)Nc2ccc(N3CCCCC3)cc2)cc1,-17.3,9.9,10.1*,-0.9,-2.0,-3.1,0.0
O=C(NCc1nnc2c3ccccc3c(-c3ccccc3)nn12)c1ccc(Cl)cc1,-13.4,3.5,0.3,-3.6,-0.4,.,.
Oc1ccc(CN2CCN(c3ccccc3)CC2)c2cccnc12,-1.7,.,.,-1.7,-3.0,.,.
CCc1nc(Nc2ccccc2)c2oc3ccccc3c2n1,-10.3,-157.7,-118.8,-1.7,1.1,.,.
SMILES,PvdQ acylase,PLC-beta3 inh,PLC-gamma1 inh,IMP-1 inh,VIM-2 inh,PLCgamma1 ctr,PLCb3 confirm
NC(=O)NC(=O)CSc1cccc(C(F)(F)F)c1,-13.4,1.0,9.5*,-0.1,-0.9,-6.0,1.0
COc1cccc(CNC(=O)C2CCC(CNS(=O)(=O)c3cccc4cccnc34)CC2)c1OC (stereo unspecified),.,-1.5,-5.0,.,.,.,.
CC(C)(C)OC(=O)N1CCC[C@@H]1C(=O)N1CCC[C@H]1C(=O)NCc1ccccc1,.,2.9,-0.3,.,.,.,.
C=CCN1C(=O)[C@@H](CC(=O)NCc2cccs2)[C@]2(C(=O)OCC)CCCCC/C=C/12,.,0.2,-1.4,.,.,.,.
CC1(C(=O)Nc2cccc(NS(C)(=O)=O)c2)Cc2c(-c3ccc(C(N)=O)cc3)ccnc2O1 (stereo unspecified),.,6.3,10.5*,.,.,7.2,1.8
CC(C)(C)C(=O)NC(=S)Nc1ccccc1C(=O)NC1CCCCC1,-8.7,-12.8,-4.2,1.4,-2.1,.,.
CCC1S/C(=N/N=C/c2cccs2)NC1=O (stereo unspecified),8.1,1.6,14.9*,-2.7,-4.5,3.4,-2.5
O=C(Nc1nc2ncccn2c1-c1ccc(F)c(F)c1)C1CC1,.,i,i,.,.,.,.
COC(=O)c1cc2c(c3c4cc(OC)ccc4n(S(=O)(=O)c4ccc(F)cc4)c13)C(=O)N(C)C2,.,-43.8,-32.9,.,.,.,.
COc1c(Cl)cc(Cl)cc1CNCc1ccccc1,-1.0,10.5,10.5*,-3.2,-2.1,-7.3,-3.0
COc1ccc(NC(=O)CSc2nnc(-c3cccs3)o2)cc1Cl,.,2.4,2.0,.,.,.,.
O=C1CC(c2ccc(Cl)cc2)c2c(O)cc(O)cc2O1 (stereo unspecified),-17.1,-0.9,10.1*,-1.1,-3.9,-6.5,-2.9
Nc1cc(=O)[nH]c(SCC(=O)NC2CCCCCCC2)n1,5.3,-3.3,9.6*,.,.,-10.3,-0.5
N#C/C(=C\c1cc(O)c(O)c(O)c1)C(N)=O,3.7,-23.5,18.1*,-4.7,-0.5,5.2,-9.4
Cc1nnc2sc(SCC(=O)N3CCCCC3)nn2c1=O,-9.9,-3.2,11.7*,-2.5,-1.4,-6.9,-0.9
CCOC(=O)[C@H]1[C@H]2COc3ccccc3[C@@H]2N2C(=O)CNC(=O)[C@@]12C,10.0,12.7*,7.0,.,.,-9.0,-2.2
Cc1ccc(CS(=O)Cc2ccc(C(=O)N3CCN(c4ccc(F)cc4)CC3)o2)cc1 (stereo unspecified),-7.3,-8.9,11.7*,-1.3,-0.2,-8.7,-8.7
COc1ccc(CN2CCN(c3ncnc4scc(-c5ccc(F)cc5)c34)CC2)cc1,-19.1,-5.1,1.0,-1.1,-1.3,.,.
COc1ccc(C(=O)Nc2ccc(C)c(S(=O)(=O)N3CCCCCC3)c2)cc1,1.8,5.4,11.1*,-0.4,-1.2,5.3,5.8
COc1ccc(OC)c(S(=O)(=O)N2CCCC(N3CCN(c4ccccc4)CC3)C2)c1 (stereo unspecified),-13.4,3.0,10.8*,0.3,-1.6,-1.1,1.4

# Compound activity: PubChem, several laboratories
